Test results published in article PMC2767179 (Bioorganic & medicinal chemistry letters, 2009).

Key:
[1] = test system: Myc-induced oncogenic transformation in chicken embryo fibroblasts (CEF); type: cell-based; details: for IC95, inhibition of foci formation: Myc-induced foci in CEF; for inhibition of foci formation: at 20 μM; for inhibition of foci formation / EOT (efficiency of transformation, no inhibition = 1): Myc-induced, CEF; for EOT (efficiency of transformation, no inhibition = 1): tested at 20 μM
How it was run: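 Chicken embryo fibroblasts infected with the RCAS viral vector expressing transforming chicken cellular Myc. Test compound added at 20 μM. Cultures maintained for three weeks, then foci in each well counted manually by eye. Result expressed as efficiency of transformation (EOT), with no inhibition = 1. Active candidates re-tested in iterative rounds.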

[2] = test system: Jun-induced oncogenic transformation in CEF; type: cell-based, chicken; details: CEF infected with avian sarcoma virus 17
[3] = test system: Src-induced oncogenic transformation in CEF; type: cell-based, chicken; details: CEF infected with Prague strain of Rous sarcoma virus
[4] = test system: Myc/Max dimerization; test: FRET assay for inhibition of Myc-Max dimerization; type: binding
[5] = test system: CEF; test: Intrinsic cytotoxic activity for CEF; type: cell-based, chicken

Structure (SMILES) | IC95, inhibition of foci formation [1] [µM] | inhibition of foci formation [1] | EOT (efficiency of transformation, no inhibition = 1) [1] | inhibitory activity for foci formation induced by Jun [2] | inhibitory activity for foci formation induced by Src [3] | inhibition of Myc/Max dimerization [4] | intrinsic cytotoxic activity for CEF [5]
Cc1cc(C)c(S(=O)(=O)N[C@@H](CNC(=O)[C@@H]2CN(C(=O)CC3CCN(C(=O)OC(C)(C)C)CC3)C[C@H]2C(=O)O)C(=O)OC(C)(C)C)c(C)c1 [compound 3, mycmycin-1] | 20 | complete inhibition of foci formation | 0.05 | failed to exhibit inhibitory activity | failed to exhibit inhibitory activity | most effective inhibition | neither possess an intrinsic cytotoxic acitivity
CNC(=O)[C@@H]1CN(C(=O)CCCCCNC(=O)OC(C)(C)C)C[C@H]1C(=O)NC[C@H](NS(=O)(=O)c1cc(Cl)sc1Cl)C(=O)OC(C)(C)C [compound 4, mycmycin-2] | 20 | complete inhibition of foci formation | 0.05 | failed to exhibit inhibitory activity | failed to exhibit inhibitory activity | less effective inhibition | neither possess an intrinsic cytotoxic acitivity
